These results are taken from ChEMBL document CHEMBL3352284, “Synthesis of 7-halogenated isatin sulfonamides: nonradioactive counterparts of caspase-3/-7 inhibitor-based potential radiopharmaceuticals for molecular imaging of apoptosis” (J Med Chem, 2014).

The structures appear in SMILES notation.

In one assay the target is T1, Caspase-1 (Homo sapiens, UniProt P29466).
T1 sequence (P29466 whole entry): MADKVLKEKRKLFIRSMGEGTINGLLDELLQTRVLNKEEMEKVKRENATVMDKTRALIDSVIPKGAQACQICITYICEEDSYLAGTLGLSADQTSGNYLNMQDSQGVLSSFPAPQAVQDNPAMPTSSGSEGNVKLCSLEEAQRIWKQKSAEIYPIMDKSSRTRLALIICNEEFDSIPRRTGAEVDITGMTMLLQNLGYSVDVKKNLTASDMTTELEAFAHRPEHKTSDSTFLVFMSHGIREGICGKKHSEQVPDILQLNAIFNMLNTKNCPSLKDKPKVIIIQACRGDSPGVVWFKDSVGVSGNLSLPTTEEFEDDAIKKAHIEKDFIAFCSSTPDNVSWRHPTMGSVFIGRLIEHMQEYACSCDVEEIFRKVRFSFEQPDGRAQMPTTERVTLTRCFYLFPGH
The assay can be described thus: Inhibition of human recombinant caspase 1 using Ac-YVAD-AMC substrate assessed as accumulation of cleaved fluorogenic product. The method, boiled down:
(§1)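 Inhibitor in DMSO (1−5%) at final 500 μM down to 5 pM in tenfold steps, preincubated 10 min. Peptide-AMC substrate then added (final 10 μM) and reacted 10 min at 37 °C. Released AMC read by fluorescence, excitation 360 nm, emission 460 nm.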

In another assay the target is T2, Caspase-7 (Homo sapiens, UniProt P55210).
T2 sequence (P55210 whole entry): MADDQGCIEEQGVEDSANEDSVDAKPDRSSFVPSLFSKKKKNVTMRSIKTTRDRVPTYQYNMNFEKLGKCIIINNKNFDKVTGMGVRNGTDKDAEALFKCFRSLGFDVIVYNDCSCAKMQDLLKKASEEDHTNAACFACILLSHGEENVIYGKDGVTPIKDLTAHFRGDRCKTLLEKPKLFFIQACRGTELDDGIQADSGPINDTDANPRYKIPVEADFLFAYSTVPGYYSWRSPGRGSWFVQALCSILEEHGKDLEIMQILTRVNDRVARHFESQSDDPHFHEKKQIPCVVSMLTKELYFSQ
As to the kind of experiment: Inhibition of human recombinant caspase 7 using Ac-DEVD-AMC substrate assessed as accumulation of cleaved fluorogenic product. The method, boiled down: as §1

A further assay addresses T3, Caspase-3 (Homo sapiens, UniProt P42574).
T3 sequence (P42574 whole entry): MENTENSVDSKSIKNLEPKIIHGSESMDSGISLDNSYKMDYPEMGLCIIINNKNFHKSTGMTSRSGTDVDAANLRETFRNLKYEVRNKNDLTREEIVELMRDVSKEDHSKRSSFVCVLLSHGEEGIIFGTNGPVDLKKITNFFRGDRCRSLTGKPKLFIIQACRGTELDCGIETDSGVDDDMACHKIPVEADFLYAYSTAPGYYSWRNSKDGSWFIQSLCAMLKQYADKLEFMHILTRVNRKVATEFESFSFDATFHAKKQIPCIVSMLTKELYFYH
As to the kind of experiment: Inhibition of human recombinant caspase 3 using Ac-DEVD-AMC substrate assessed as accumulation of cleaved fluorogenic product. The method, boiled down: as §1

For the next assay, the target named is T4, Caspase-6 (Homo sapiens, UniProt P55212).
T4 sequence (P55212 whole entry): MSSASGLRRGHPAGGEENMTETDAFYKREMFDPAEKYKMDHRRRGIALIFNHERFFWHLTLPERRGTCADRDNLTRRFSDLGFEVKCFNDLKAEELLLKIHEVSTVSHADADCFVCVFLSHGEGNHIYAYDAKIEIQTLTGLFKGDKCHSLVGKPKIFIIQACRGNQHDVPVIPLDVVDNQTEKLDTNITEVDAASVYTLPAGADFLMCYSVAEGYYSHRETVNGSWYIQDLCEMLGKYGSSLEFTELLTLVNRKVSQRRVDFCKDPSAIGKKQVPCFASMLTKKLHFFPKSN
The assay can be described thus: Inhibition of human recombinant caspase 6 using Ac-VEID-AMC substrate assessed as accumulation of cleaved fluorogenic product. The method, boiled down: as §1

On to `CCCCN1C(=O)C(=O)c2cc(S(=O)(=O)N3CCC[C@H]3COC)cc(Cl)c21`, for which the IC50 is 500000 nM at Caspase-1, 263 nM at Caspase-7, 57.7 nM on Caspase-3 and 500000 nM at Caspase-6.

Regarding `CCCCN1C(=O)C(=O)c2cc(S(=O)(=O)N3CCC[C@H]3COC)cc(I)c21`, the IC50 on Caspase-1 is above 500000 nM; on Caspase-7, 907 nM; on Caspase-3 it was 17.4 nM; at Caspase-6, above 500000 nM.

For `COC[C@@H]1CCCN1S(=O)(=O)c1cc(I)c2c(c1)C(=O)C(=O)N2CCCCF`, the IC50 at Caspase-1 worked out at 500000 nM; at Caspase-7 it was 68.1 nM; at Caspase-3 it was 50.7 nM; on Caspase-6, 500000 nM.

As to `CCCN1C(=O)C(=O)c2cc(S(=O)(=O)N3CCC[C@H]3COC)cc(Br)c21`, the IC50 was 157 nM on Caspase-7 and 26.2 nM at Caspase-3.

In the case of `COC[C@@H]1CCCN1S(=O)(=O)c1cc(Br)c2c(c1)C(=O)C(=O)N2`, the IC50 at Caspase-7 and on Caspase-3 was above 500000 nM throughout.

With `COC[C@@H]1CCCN1S(=O)(=O)c1ccc2c(c1)C(=O)C(=O)N2`, the IC50 is above 500000 nM at Caspase-1 and 500000 nM at Caspase-6.

Take `CCN1C(=O)C(=O)c2cc(S(=O)(=O)N3CCC[C@H]3COC)cc(Br)c21`: the IC50 at Caspase-3 is 133 nM.

For the compound `COC[C@@H]1CCCN1S(=O)(=O)c1cc(F)c2c(c1)C(=O)C(=O)N2`, the IC50 on Caspase-1 is above 500000 nM; at Caspase-7, 6620 nM; on Caspase-3 it was above 500000 nM; on Caspase-6, above 500000 nM.

As for `COC[C@@H]1CCCN1S(=O)(=O)c1cc(Br)c2c(c1)C(=O)C(=O)N2C`, the IC50 worked out at 553 nM on Caspase-7 and 353 nM on Caspase-3.

As to `CCCN1C(=O)C(=O)c2cc(S(=O)(=O)N3CCC[C@H]3COC)cc(I)c21`, the IC50 at Caspase-7 was 42.4 nM; on Caspase-3 it was 124 nM.

Regarding `COC[C@@H]1CCCN1S(=O)(=O)c1cc(Cl)c2c(c1)C(=O)C(=O)N2CCCCF`, the IC50 at Caspase-1 turned out to be 2590 nM; at Caspase-7, 55.7 nM; at Caspase-3 it was 4.8 nM; at Caspase-6 it was 500000 nM.

In the case of `COC[C@@H]1CCCN1S(=O)(=O)c1cc(I)c2c(c1)C(=O)C(=O)N2CCCCO`, the IC50 at Caspase-1 is 500000 nM; at Caspase-7, 279 nM; on Caspase-3 it was 33.2 nM; at Caspase-6, 500000 nM.

Turning to `COC[C@@H]1CCCN1S(=O)(=O)c1cc(I)c2c(c1)C(=O)C(=O)N2CCCF`, the results for the IC50 on Caspase-1, on Caspase-3 and at Caspase-6 were above 500000 nM, 20.1 nM and 28500 nM, respectively.

Turning to `COC[C@@H]1CCCN1S(=O)(=O)c1cc(I)c2c(c1)C(=O)C(=O)N2C`, the results for the IC50 on Caspase-7 and on Caspase-3 were 10500 nM and 1190 nM, respectively.

With `COC[C@@H]1CCCN1S(=O)(=O)c1cc(Br)c2c(c1)C(=O)C(=O)N2CCCF`, the IC50 at Caspase-7 was determined as 20.1 nM; at Caspase-3, 81.4 nM.

With `COC[C@@H]1CCCN1S(=O)(=O)c1cc(Br)c2c(c1)C(=O)C(=O)N2CCCCO`, the IC50 was above 500000 nM at Caspase-1, 22.7 nM at Caspase-7, 2.6 nM at Caspase-3 and above 500000 nM at Caspase-6.

For `CCCCN1C(=O)C(=O)c2cc(S(=O)(=O)N3CCC[C@H]3COC)cc(Br)c21`, the IC50 at Caspase-7 was 3.3 nM; on Caspase-3, 46.9 nM.

As for `CCN1C(=O)C(=O)c2cc(S(=O)(=O)N3CCC[C@H]3COC)cc(I)c21`, the IC50 amounted to 20.1 nM on Caspase-7 and 210 nM on Caspase-3.

On to `COC[C@@H]1CCCN1S(=O)(=O)c1cc(I)c2c(c1)C(=O)C(=O)N2`, for which the IC50 at Caspase-7 and at Caspase-3 was above 500000 nM each time.

In the case of `COC[C@@H]1CCCN1S(=O)(=O)c1cc(Cl)c2c(c1)C(=O)C(=O)N2`, the IC50 was 500000 nM on Caspase-1, above 500000 nM at Caspase-7, above 500000 nM at Caspase-3 and above 500000 nM on Caspase-6.

`COC[C@@H]1CCCN1S(=O)(=O)c1cc(F)c2c(c1)C(=O)C(=O)N2CCCCF`: the IC50 at Caspase-1 came to 7430 nM; on Caspase-7 it was 39.3 nM; at Caspase-3 it was 41 nM; on Caspase-6, 12900 nM.

For `COC[C@@H]1CCCN1S(=O)(=O)c1cc(Br)c2c(c1)C(=O)C(=O)N2CCCCF`, the IC50 on Caspase-7 worked out at 5.95 nM; at Caspase-3 it was 31.5 nM.

On to `CCCCN1C(=O)C(=O)c2cc(S(=O)(=O)N3CCC[C@H]3COC)cc(F)c21`, for which the IC50 was determined as 9970 nM on Caspase-1, 9.7 nM on Caspase-7, 2.9 nM on Caspase-3 and 78900 nM at Caspase-6.
